Reference: ChEMBL document CHEMBL1154419, “Pharmacodynamic effects of telavancin against methicillin-resistant and methicillin-susceptible Staphylococcus aureus strains in the presence of human albumin or serum and in an in vitro kinetic model” (Antimicrob Agents Chemother, 2007)
Activity calls are given as the source filed them. The rule behind the calls is not given here.

Assays:
[1] = Cmax in human at 10 mg/kg once daily; type: ADME, organism-based; parameters: dose 10 mg/kg; conditions: in vivo
Staphylococcus aureus [2] = assay: Antibacterial activity against methicillin-susceptible Staphylococcus aureus ATCC 13709 assessed as change in bacterial burden at 10 mg/liter after 12 hrs; type: functional
Staphylococcus aureus [3] = assay: Antibacterial activity against methicillin-susceptible Staphylococcus aureus ATCC 13709 assessed as change in bacterial burden at 2.5 mg/liter after 8 hrs; type: functional
Staphylococcus aureus [4] = assay: Antibacterial activity against methicillin-resistant Staphylococcus aureus COL infected New Zealand white rabbit endocarditis model assessed as reduction in mean aortic vegetation titer at 30 mg/kg, iv twice daily after 4 days; type: functional, Aorta
Staphylococcus aureus [5] = assay: Antibacterial activity against methicillin-susceptible Staphylococcus aureus ATCC 13709 assessed as change in bacterial burden at 5 mg/liter after 2 hrs; type: functional
Staphylococcus aureus [6] = assay: Antibacterial activity against methicillin-susceptible Staphylococcus aureus ATCC 13709 assessed as change in bacterial burden at 5 mg/liter after 6 hrs; type: functional
Staphylococcus aureus [7] = assay: Antibacterial activity against methicillin-susceptible Staphylococcus aureus ATCC 13709 assessed as bacterial regrowth at 0.25 times MIC; type: functional, organism-based
Procedure, shortened: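 Static time-kill in cation-supplemented M-H broth, inoculum ~5 × 10⁵ CFU/ml, 37°C; samples at 0, 3, 6, 12 and 24 h plated on blood agar for viable counts (detection limit 5 × 10¹ CFU/ml); duplicate runs.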

Staphylococcus aureus [8] = assay: Antibacterial activity against methicillin-resistant Staphylococcus aureus ATCC 33591 assessed as change in bacterial burden at 10 mg/liter after 24 hrs; type: functional
Procedure, shortened: (§1)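 In vitro kinetic model: spinner flask with 0.45-μm filter and prefilter, stirred, M-H broth at 37°C, starting inoculum approx. 5 × 10⁵ CFU/ml. Single initial drug dose of 1.0 to 40 mg/liter, with flow set to give a half-life of approx. 8 h. Viable counts at 0, 2, 4, 6, 8, 12 and 24 h. Duplicate runs per strain and concentration.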

Staphylococcus aureus [9] = assay: Antibacterial activity against methicillin-susceptible Staphylococcus aureus ATCC 13709 assessed as change in bacterial burden at 20 mg/liter after 8 hrs; type: functional; procedure, shortened: as §1
[10] = Half life in human serum at 7.5 mg/kg; type: ADME, organism-based; parameters: dose 7.5 mg/kg
Staphylococcus aureus [11] = assay: Antibacterial activity against methicillin-resistant Staphylococcus aureus ATCC 33591 assessed as bacterial regrowth at 0.5 times MIC after 24 hrs in presence of human albumin; type: functional, organism-based
Procedure, shortened: (§2)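 Static time-kill in M-H broth, in M-H broth with 40 g/liter fatty-acid-free purified human albumin, or in M-H broth with inactivated 50% human serum. Inoculum approx. 5 × 10⁵ CFU/ml, drug at 0.5, 1, 2.5, 5, 10, 25 and 50× MIC, 37°C. Samples at 0, 3, 6, 12 and 24 h plated on blood agar, counted after 24 h. Detection limit 5 × 10¹ CFU/ml. Run in duplicate.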

Staphylococcus aureus [12] = assay: Antibacterial activity against methicillin-susceptible Staphylococcus aureus ATCC 13709 assessed as change in bacterial burden at 20 mg/liter after 12 hrs; type: functional
Staphylococcus aureus [13] = assay: Antibacterial activity against methicillin-susceptible Staphylococcus aureus ATCC 13709 assessed as change in bacterial burden at 10 mg/liter after 8 hrs; type: functional
Staphylococcus aureus [14] = assay: Antibacterial activity against methicillin-resistant Staphylococcus aureus ATCC 33591 assessed as change in bacterial burden at 2.5 mg/liter after 8 hrs; type: functional; procedure, shortened: as §1
Staphylococcus aureus [15] = assay: Antibacterial activity against methicillin-susceptible Staphylococcus aureus ATCC 13709 assessed as change in bacterial burden at 5 mg/liter after 24 hrs; type: functional
Staphylococcus aureus [16] = assay: Antibacterial activity against methicillin-susceptible Staphylococcus aureus ATCC 13709 assessed as bacterial killing at 50 times MIC after 24 hrs in presence of human albumin; type: functional, organism-based
Staphylococcus aureus [17] = assay: Antibacterial activity against methicillin-susceptible Staphylococcus aureus ATCC 13709 assessed as change in bacterial burden at 10 mg/liter after 24 hrs; type: functional; procedure, shortened: as §1
Staphylococcus aureus [18] = assay: Antibacterial activity against methicillin-resistant Staphylococcus aureus ATCC 33591 assessed as bacterial killing at 50 times MIC after 24 hrs; type: functional, organism-based; procedure, shortened: as §2
Staphylococcus aureus [19] = assay: Antibacterial activity against methicillin-susceptible Staphylococcus aureus ATCC 13709 assessed as bacterial killing at 0.5 to 50 times MIC after 24 hrs; type: functional; procedure, shortened: as §2
Staphylococcus aureus [20] = assay: Antibacterial activity against methicillin-resistant Staphylococcus aureus ATCC 33591 assessed as bacterial killing at 50 times MIC after 24 hrs in presence of human albumin; type: functional, organism-based; procedure, shortened: as §2
Staphylococcus aureus [21] = assay: Antibacterial activity against methicillin-resistant Staphylococcus aureus ATCC 33591 assessed as bacterial killing at 10 times MIC after 6 hrs in MH-broth; type: functional, organism-based
Procedure, shortened: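 Strain diluted in M-H broth to approx. 10⁵ CFU/ml and grown 6 h into log phase, then split. Broth tubes got drug at 10× MIC directly. PBS tubes were transferred to PBS and held 3 h more, then dosed at 10× MIC. Growth controls were run in each medium. Viable counts at 0, 3, 6, 9, 12 and 24 h. Run in duplicate.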

[22] = Ratio of AUC in in vitro kinetic model containing Mueller-Hinton broth and methicillin-susceptible Staphylococcus aureus ATCC 13709 to MIC for methicillin-susceptible Staphylococcus aureus ATCC 13709 in bacterial killing stage; type: functional
Staphylococcus aureus [23] = assay: Antibacterial activity against methicillin-susceptible Staphylococcus aureus ATCC 13709 assessed as change in bacterial burden at 40 mg/liter after 12 hrs; type: functional; procedure, shortened: as §1
[24] = AUC (0 to 24 hrs) in human at 10 mg/kg once daily; type: ADME, organism-based; parameters: time < 24 hr, dose 10 mg/kg; conditions: plasma
Staphylococcus aureus [25] = assay: Antibacterial activity against methicillin-susceptible Staphylococcus aureus ATCC 13709 assessed as change in bacterial burden at 2.5 mg/liter after 12 hrs; type: functional
Staphylococcus aureus [26] = assay: Antibacterial activity against methicillin-resistant Staphylococcus aureus ATCC 33591 assessed as change in bacterial burden at 5 mg/liter after 6 hrs; type: functional; procedure, shortened: as §1
Plasma = assay: Protein binding in human plasma; type: ADME, cell-free
Staphylococcus aureus [27] = assay: Antibacterial activity against methicillin-susceptible Staphylococcus aureus ATCC 13709 assessed as change in bacterial burden at 10 mg/liter after 6 hrs; type: functional; procedure, shortened: as §1
Staphylococcus aureus [28] = assay: Antibacterial activity against methicillin-resistant Staphylococcus aureus ATCC 33591 assessed as change in bacterial burden at 5 mg/liter after 2 hrs; type: functional; procedure, shortened: as §1
Staphylococcus aureus [29] = assay: Antibacterial activity against methicillin-resistant Staphylococcus aureus ATCC 33591 assessed as change in bacterial burden at 10 mg/liter after 6 hrs; type: functional; procedure, shortened: as §1
Staphylococcus aureus [30] = assay: Antibacterial activity against methicillin-susceptible Staphylococcus aureus ATCC 13709 assessed as change in bacterial burden at 10 mg/liter after 2 hrs; type: functional; procedure, shortened: as §1
Staphylococcus aureus [31] = assay: Antibacterial activity against methicillin-susceptible Staphylococcus aureus ATCC 13709 assessed as bacterial killing at 0.5 to 50 times MIC after 24 hrs in presence of 50% human serum; type: functional, organism-based
Staphylococcus aureus [32] = assay: Antibacterial activity against methicillin-susceptible Staphylococcus aureus ATCC 13709 in MH-broth; type: functional, organism-based
Staphylococcus aureus [33] = assay: Antibacterial activity against methicillin-resistant Staphylococcus aureus ATCC 33591 assessed as bacterial regrowth at 1 times MIC after 24 hrs in presence of human albumin; type: functional, organism-based; procedure, shortened: as §2
Staphylococcus aureus [34] = assay: Antibacterial activity against methicillin-resistant Staphylococcus aureus ATCC 33591 assessed as change in bacterial burden at 20 mg/liter after 4 hrs; type: functional; procedure, shortened: as §1
Staphylococcus aureus [35] = assay: Antibacterial activity against methicillin-resistant Staphylococcus aureus ATCC 33591 assessed as change in bacterial burden at 1 mg/liter after 8 hrs; type: functional; procedure, shortened: as §1

CCCCCCCCCCNCCN[C@@]1(C)C[C@H](O[C@H]2[C@H](Oc3c4cc5cc3Oc3ccc(cc3Cl)[C@@H](O)[C@@H](NC(=O)[C@@H](CC(C)C)NC)C(=O)N[C@@H](CC(N)=O)C(=O)N[C@H]5C(=O)N[C@H]3C(=O)N[C@H](C(=O)N[C@H](C(=O)O)c5cc(O)c(CNCP(=O)(O)O)c(O)c5-c5cc3ccc5O)[C@H](O)c3ccc(c(Cl)c3)O4)O[C@H](CO)[C@@H](O)[C@@H]2O)O[C@@H](C)[C@H]1O [TELAVANCIN]
Cmax [1]: 5200 ng/mL
deltalog10CFU/ml (Staphylococcus aureus [2]): -4.5
deltalog10CFU/ml (Staphylococcus aureus [3]): -3.4
log10CFU/g (Staphylococcus aureus [4]): 4.7
deltalog10CFU/ml (Staphylococcus aureus [5]): -1.2
deltalog10CFU/ml (Staphylococcus aureus [6]): -3.4
Activity (Staphylococcus aureus [7]): Active
deltalog10CFU/ml (Staphylococcus aureus [8]): -5.1
deltalog10CFU/ml (Staphylococcus aureus [9]): -4.6
half-life [10]: 420 min
Activity (Staphylococcus aureus [11]): Active
deltalog10CFU/ml (Staphylococcus aureus [12]): -4.6
deltalog10CFU/ml (Staphylococcus aureus [13]): -4.3
deltalog10CFU/ml (Staphylococcus aureus [14]): -3.2
deltalog10CFU/ml (Staphylococcus aureus [15]): -4.7
Activity (Staphylococcus aureus [16]): Active
deltalog10CFU/ml (Staphylococcus aureus [17]): -4.5
Activity (Staphylococcus aureus [18]): Active
LCK (Staphylococcus aureus [19]): >3
Activity (Staphylococcus aureus [20]): Active
Activity (Staphylococcus aureus [21]): Active
RatioAUC/MIC [22]: 404
deltalog10CFU/ml (Staphylococcus aureus [23]): -4.7
AUC at 24 h [24]: 51000 ng·h/mL
deltalog10CFU/ml (Staphylococcus aureus [25]): -4.7
deltalog10CFU/ml (Staphylococcus aureus [26]): -3.1
Activity (Plasma): 92%
deltalog10CFU/ml (Staphylococcus aureus [27]): -3.3
deltalog10CFU/ml (Staphylococcus aureus [28]): -0.9
deltalog10CFU/ml (Staphylococcus aureus [29]): -3
deltalog10CFU/ml (Staphylococcus aureus [30]): -1.2
Activity (Staphylococcus aureus [31]): Active
Activity (Staphylococcus aureus [32]): Dose-dependent effect
Activity (Staphylococcus aureus [33]): Active
deltalog10CFU/ml (Staphylococcus aureus [34]): -2.1
deltalog10CFU/ml (Staphylococcus aureus [35]): -3.5
